Active and inactive are the calls of the source. The calls are words filed in the database; no cut-off is given here.
Legend:
[1] = Inhibition of bovine trypsin; design: species or system Bos taurus
Outline: (§1)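 Fluorogenic kinetic assay. Protease and inhibitor preincubated at RT for 30 min before substrate was added. Read at ex 355/em 480 nm every 30 s for 1 h. Initial rates were taken by linear regression, and fractional activity was the inhibited rate over the uninhibited blank rate.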

[2] = Toxicity in Thamnocephalus platyurus after 24 hrs by acute toxicity assay; format: organism-based; details: in vivo
Outline: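 Thamnocephalus platyurus instar II–III larvae hatched from cysts were exposed in multiwell plates for 24 h to six concentrations from 0.1 to 100 µM of highly purified compound, with 20–30 animals per concentration. LC50 was obtained by nonlinear regression.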

[3] = biological target: T1, Urokinase-type plasminogen activator (Homo sapiens, UniProt P00749); experiment: Inhibition of human LMW urokinase at < 2.5 uM; outline: as §1
Prothrombin [4] = biological target: T2, Prothrombin (Homo sapiens, UniProt P00734); experiment: Inhibition of thrombin; outline: as §1
Coagulation factor XI = Coagulation factor XI (Homo sapiens, UniProt P03951); experiment: Inhibition of factor 11a; outline: as §1
[5] = Inhibition of trypsin; outline: as §1
Plasminogen = Plasminogen (Homo sapiens, UniProt P00747); experiment: Inhibition of plasmin; outline: as §1
[6] = Inhibition of chymotrypsin; outline: as §1
[7] = biological target: T1, Urokinase-type plasminogen activator; experiment: Inhibition of human LMW urokinase; outline: as §1
[8] = biological target: T3, Tissue-type plasminogen activator (Homo sapiens, UniProt P00750); experiment: Inhibition of human tissue plasminogen activator; outline: as §1
Target sequence in this assay (P00750 whole entry): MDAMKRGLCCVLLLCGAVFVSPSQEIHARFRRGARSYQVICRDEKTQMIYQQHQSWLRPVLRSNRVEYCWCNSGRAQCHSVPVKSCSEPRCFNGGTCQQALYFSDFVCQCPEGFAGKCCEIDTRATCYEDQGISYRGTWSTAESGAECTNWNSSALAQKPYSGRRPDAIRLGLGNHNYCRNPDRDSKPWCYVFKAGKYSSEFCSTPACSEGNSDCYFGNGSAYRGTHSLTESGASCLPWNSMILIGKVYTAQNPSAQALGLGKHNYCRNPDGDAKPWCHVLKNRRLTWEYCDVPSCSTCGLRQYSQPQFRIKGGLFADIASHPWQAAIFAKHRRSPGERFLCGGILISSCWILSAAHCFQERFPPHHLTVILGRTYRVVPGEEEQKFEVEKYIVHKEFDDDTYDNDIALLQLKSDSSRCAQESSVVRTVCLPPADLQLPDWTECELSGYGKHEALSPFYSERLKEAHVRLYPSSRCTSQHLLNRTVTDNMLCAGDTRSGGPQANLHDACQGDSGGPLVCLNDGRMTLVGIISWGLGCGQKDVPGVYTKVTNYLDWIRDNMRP

[9] = Inhibition of human kallikrein; outline: as §1
[10] = biological target: T3, Tissue-type plasminogen activator; experiment: Inhibition of human tissue plasminogen activator at < 2.5 uM; outline: as §1
Target sequence in this assay (P00750 36-562 limits assumed): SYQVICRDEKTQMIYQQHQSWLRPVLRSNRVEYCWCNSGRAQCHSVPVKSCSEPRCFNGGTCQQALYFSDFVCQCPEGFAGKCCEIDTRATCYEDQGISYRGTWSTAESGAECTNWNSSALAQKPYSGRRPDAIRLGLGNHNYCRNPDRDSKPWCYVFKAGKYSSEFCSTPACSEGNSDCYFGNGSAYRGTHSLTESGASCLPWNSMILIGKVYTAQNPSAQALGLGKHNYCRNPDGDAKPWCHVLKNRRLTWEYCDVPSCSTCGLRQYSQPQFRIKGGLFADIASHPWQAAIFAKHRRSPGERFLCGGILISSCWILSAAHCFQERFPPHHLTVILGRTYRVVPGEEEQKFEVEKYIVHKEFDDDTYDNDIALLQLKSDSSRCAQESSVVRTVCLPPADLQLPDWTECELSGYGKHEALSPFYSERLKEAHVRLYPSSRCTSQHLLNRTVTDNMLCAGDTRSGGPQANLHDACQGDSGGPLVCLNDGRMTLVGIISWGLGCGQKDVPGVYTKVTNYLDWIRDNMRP

Prothrombin [11] = biological target: T2, Prothrombin; experiment: Inhibition of thrombin at < 2.5 uM; outline: as §1

Chain of Coagulation factor XI (P03951 19-387 limits assumed): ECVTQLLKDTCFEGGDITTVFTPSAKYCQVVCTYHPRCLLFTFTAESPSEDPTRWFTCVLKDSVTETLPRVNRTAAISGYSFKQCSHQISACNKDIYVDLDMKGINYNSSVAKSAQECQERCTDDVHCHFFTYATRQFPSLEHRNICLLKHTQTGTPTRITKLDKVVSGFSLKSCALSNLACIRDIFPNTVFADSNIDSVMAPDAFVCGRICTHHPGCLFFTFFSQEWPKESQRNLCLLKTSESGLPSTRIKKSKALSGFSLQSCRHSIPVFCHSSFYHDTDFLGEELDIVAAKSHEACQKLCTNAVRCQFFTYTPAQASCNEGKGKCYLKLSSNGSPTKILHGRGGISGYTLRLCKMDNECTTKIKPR
Chain of Coagulation factor XI (P03951 388-625 limits assumed): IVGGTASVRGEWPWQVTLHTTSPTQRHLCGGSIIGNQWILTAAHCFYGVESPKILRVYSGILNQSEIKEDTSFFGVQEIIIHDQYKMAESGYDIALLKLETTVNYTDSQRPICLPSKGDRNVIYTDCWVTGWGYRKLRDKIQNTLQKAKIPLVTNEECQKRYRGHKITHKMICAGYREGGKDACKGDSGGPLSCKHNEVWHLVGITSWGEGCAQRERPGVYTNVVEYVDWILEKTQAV
Chain of Plasminogen (P00747 97-580 limits assumed): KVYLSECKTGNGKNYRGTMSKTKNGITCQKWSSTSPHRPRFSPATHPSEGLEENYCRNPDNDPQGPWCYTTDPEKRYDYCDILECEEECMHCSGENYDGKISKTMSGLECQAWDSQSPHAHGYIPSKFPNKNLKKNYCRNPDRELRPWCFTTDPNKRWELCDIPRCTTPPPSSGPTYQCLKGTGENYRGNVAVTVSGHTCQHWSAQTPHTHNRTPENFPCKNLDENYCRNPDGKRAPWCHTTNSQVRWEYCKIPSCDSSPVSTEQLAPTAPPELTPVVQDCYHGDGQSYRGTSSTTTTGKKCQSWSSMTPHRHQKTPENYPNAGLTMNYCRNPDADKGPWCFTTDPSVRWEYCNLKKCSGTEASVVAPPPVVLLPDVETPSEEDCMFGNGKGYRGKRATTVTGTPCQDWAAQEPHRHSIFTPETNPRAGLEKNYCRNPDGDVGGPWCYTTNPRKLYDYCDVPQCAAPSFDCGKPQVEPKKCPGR
Chain of Plasminogen (P00747 581-810 limits assumed): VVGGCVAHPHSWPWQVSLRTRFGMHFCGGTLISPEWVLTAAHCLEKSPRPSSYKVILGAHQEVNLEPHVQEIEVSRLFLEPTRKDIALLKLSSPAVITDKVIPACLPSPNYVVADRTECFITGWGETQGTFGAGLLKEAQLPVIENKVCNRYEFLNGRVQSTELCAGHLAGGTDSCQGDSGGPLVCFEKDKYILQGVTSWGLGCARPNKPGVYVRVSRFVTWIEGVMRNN

| SMILES | IC50 [1] [nM] | LC50 at 24 h [2] [nM] | inhibition [3] | IC50 (Prothrombin [4]) [nM] | IC50 (Coagulation factor XI) [nM] | IC50 [5] [nM] | IC50 (Plasminogen) [nM] | IC50 [6] [nM] | IC50 [7] [nM] | IC50 [8] [nM] | IC50 [9] [nM] | inhibition [10] | inhibition (Prothrombin [11]) |
| --- | --- | --- | --- | --- | --- | --- | --- | --- | --- | --- | --- | --- | --- |
| CC(C)C[C@@H](NC(=O)[C@H](O)COS(=O)(=O)O)C(=O)N[C@@H]1C(=O)N[C@@H](CCCNC(=N)N)C(=O)N[C@H]2CC[C@@H](O)N(C2=O)[C@@H](CC(C)C)C(=O)N(C)[C@@H](Cc2ccc(O)cc2)C(=O)N[C@@H](C(C)C)C(=O)O[C@@H]1C | 10 |  |  |  |  |  |  |  |  |  |  |  |  |
| CCCCCC(=O)N[C@@H](CCC(=O)O)C(=O)N[C@@H]1C(=O)N[C@@H](CCCNC(=N)N)C(=O)N[C@H]2CC[C@@H](O)N(C2=O)[C@@H](Cc2ccccc2)C(=O)N(C)[C@@H](Cc2ccc(O)cc2)C(=O)N[C@@H](C(C)C)C(=O)O[C@@H]1C [CYANOPEPTOLIN 1020] |  | 8800 | inactive | > 2500 | 3.9 | 0.67 | 490 | 1800 | > 605000 | > 2500 | 4.5 | inactive | inactive |

Reference: ChEMBL document CHEMBL1177870, “Multiple toxin production in the cyanobacterium microcystis: isolation of the toxic protease inhibitor cyanopeptolin 1020” (J Nat Prod, 2010)
